Records with an inconclusive call do not appear. Active and inactive are the calls of the source.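 The calls were made as follows, unless noted: active = growth inhibition above 25% in both replicates, a cutoff set 3 SD above the mean; inconclusive = above 25% in only one replicate; inactive = the rest.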
Key:
[1] = S. cerevisiae growth inhibition in permissive medium (OD615), pilot counter-assay for S. cerevisiae lifespan shortening project, permissive growth control (AID 705); conditions: OD615, 24 h, at 10 µM, stronger effect = higher value
Summary of the method: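 System: Engineered DeaD yeast | Buffer or medium: SC raffinose/galactose permissive medium | Doses: 10 µM single dose, 0.25% DMSO | Times: 24 h exposure, 30 °C | Measured by: OD615 turbidity read | Read-out: Yeast growth inhibition indicated by reduced 24 h OD615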

[2] = S. cerevisiae growth inhibition in restrictive medium, OD615, pilot screen, restrictive growth control, yeast lifespan reduction project (AID 706;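 active = growth inhibition above a set limit, 3 SD over mean compound inhibition, in both replicates, cut at about 43% in these data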;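 also: modified DeaD lifespan yeast strain shifted to restrictive glucose medium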); conditions: OD615, 48 h, at 10 µM, stronger effect = higher value
Summary of the method: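 Assay system: engineered S. cerevisiae DeaD strain; Buffer or medium: CSMM-D glucose medium; Dosing: 10 µM compound, 0.25% DMSO; Times: cell pre-growth 4 h, compound exposure 48 h, 30 °C; Detection: absorbance (optical density) measured at 615 nm.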

[3] = doxorubicin toxicity protection in MRP-1 cells – H69AR cells, CellTiter-Glo, duplicate, MRP-1 activator project, pilot screen (AID 807;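 active = viability increase at or above a cutoff of the median across tested compounds plus 3 SD, cut at about 8.5% in these data, passing the limit was not always enough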;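 also: compound pretreatment 18-22 h then 72 h combined with doxorubicin; 0% = doxorubicin alone and 100% = vehicle without doxorubicin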); conditions: H69AR viability with doxorubicin, CellTiter-Glo luminescence; at 10 µM; stronger effect = higher value
[4] = viability of HCT116 without oncogenic beta-catenin – human colon tumor cells, pilot screen (AID 823;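 active = cell viability at or below a set limit in both duplicate runs, the limit being the all-compound median minus 4 SD, cut at about 23% in these data, passing the limit was not always enough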;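 also: 0% = wells killed by 20 µM Hyamine and 100% = untreated DMSO cell wells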); conditions: HCT116 beta-catenin knockout viability, CellTiter-Glo, 60 h; at 10 µM; stronger effect = lower value
[5] = viability of PTEN-null HCT116 cells – cell-based, HCT116 clonal line, CellTiter-Glo, pilot screen (AID 824;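 active = viability at or below 27.92% in each of two runs, the all-compound median minus 4 SD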;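 also: 0% = 20 µM Hyamine control and 100% = vehicle cell control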); conditions: HCT116 PTEN-deleted viability, 60 h, at 10 µM, stronger effect = lower value
[6] = RAM pathway blockade in budding yeast – dse1pr::URA3 reporter, 5-FOA selection, pilot screen (AID 869;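 active = inhibition over a set limit, the all-compound mean plus 3 SD, in both replicate runs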;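 also: 0% = DMSO wells with no growth and 100% = 10 µM 1-NA-PP1 with full growth; RAM network block rescues cells from 5-FOA so hits raise OD615 growth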); conditions: S. cerevisiae dse1pr::URA3 5-FOA growth, OD615, 2 d; at 10 µM; stronger effect = higher value; strain carries analog-sensitive mutant Cbk1 kinase
[7] = RAM signaling pathway blockade in yeast – S. cerevisiae, Pdr1DBD-CYC8 efflux-inhibited sensitized strain, primary screen (AID 1298;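 active = RAM network inhibition above 8.4% in each of two replicates, 3 SD over the compound average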;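 also: 0% = DMSO untreated cells without growth and 100% = 10 µM 1-NA-PP1 full growth; higher means more yeast growth rescued from 5-FOA killing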); conditions: S. cerevisiae cbk1-as DSE1-URA3 strain, 5-FOA growth OD615, 2 d; at 50 µM; stronger effect = higher value

O=C(Sc1nnc(-c2ccccc2)o1)N1c2ccccc2Sc2ccccc21
inactive: growth inhibition [1] 15.4% | growth inhibition [2] 21.9% | viability increase [3] -4.17% | viability [4] 85.1% | viability [5] 89.7% | inhibition [6] 2.49% | RAM network inhibition [7] 3.79%

CCCSc1nnc(Cn2c(=O)sc3ccccc32)n1-c1ccccc1
inactive: growth inhibition [1] -9.77% | growth inhibition [2] 3.11% | viability increase [3] 1.4% | viability [4] 92.6% | viability [5] 81.3% | inhibition [6] 3.3% | RAM network inhibition [7] 11%

Cc1cc(Nc2cccc(Cl)c2C)n2ncnc2n1
inactive: growth inhibition [1] -2.94% | growth inhibition [2] -1.32% | viability increase [3] -1.11% | viability [4] 94.2% | viability [5] 95% | inhibition [6] 2.26% | RAM network inhibition [7] 2.35%

O=C(OCC(F)(F)C(F)F)c1ccccc1C(=O)Oc1ccc(F)cc1F
inactive: growth inhibition [1] -2.13% | growth inhibition [2] -13.3% | viability increase [3] -3.1% | viability [4] 99.1% | viability [5] 96.1% | inhibition [6] 1.86% | RAM network inhibition [7] 3.89%

CN1C(=O)NC(c2ccccc2)C2=C1CN(Cc1ccco1)C2=O (configuration not stated)
inactive: growth inhibition [1] -6.95% | growth inhibition [2] -14.4% | viability increase [3] -2.48% | viability [4] 90.4% | viability [5] 89.7% | inhibition [6] 1.47% | RAM network inhibition [7] 3%

NC(=O)C1CCN(C(=O)CN(c2cccc(C(F)(F)F)c2)S(=O)(=O)c2ccccc2)CC1
inactive: growth inhibition [1] -10.2% | growth inhibition [2] -14.5% | viability increase [3] -1.48% | viability [4] 99.7% | viability [5] 94.7% | inhibition [6] 2.27% | RAM network inhibition [7] 4.31%

O=C(CSc1ncn[nH]1)Nc1nnc(-c2ccccc2)s1
inactive: growth inhibition [1] 6.24% | growth inhibition [2] 11.1% | viability increase [3] 4.9% | viability [4] 94.3% | viability [5] 93.7% | inhibition [6] -0.75% | RAM network inhibition [7] 0.61%

CCC(=O)Nc1nc2c(OC)ccc(C)c2s1
inactive: growth inhibition [1] -17.7% | growth inhibition [2] -14.1% | viability increase [3] -5.96% | viability [4] 96.4% | viability [5] 92.2% | inhibition [6] 0.225% | RAM network inhibition [7] 1.37%

CCc1ccc(C2CC(c3ccccc3Cl)Nc3nc(N)nn32)cc1 (configuration not stated)
inactive: growth inhibition [1] 8.37% | growth inhibition [2] 26.1% | viability increase [3] -2.66% | viability [4] 95% | viability [5] 80.7% | inhibition [6] 0.86% | RAM network inhibition [7] 8.56%

c1ccc(-c2ccc(-c3nc(-c4cccnc4)no3)cc2)cc1
inactive: growth inhibition [1] 16.4% | growth inhibition [2] 20% | viability increase [3] -0.01% | viability [4] 80.8% | viability [5] 89.3% | inhibition [6] 0.455% | RAM network inhibition [7] -0.01%

Cn1c(C(=O)NCCCN2CCN(c3cccc(Cl)c3)CC2)cc2c(=O)n(C)c3ccccc3c21
inactive: growth inhibition [1] -2.52% | growth inhibition [2] -0.835% | viability increase [3] -2.92% | viability [4] 59.9% | viability [5] 59% | inhibition [6] -0.02% | RAM network inhibition [7] 7.94%

[O-]/[N+](=C/c1cccnc1)c1ccc(Br)cc1
inactive: growth inhibition [1] -11.4% | growth inhibition [2] -4.11% | viability increase [3] -4.72% | viability [4] 93.8% | viability [5] 94% | inhibition [6] 2.69% | RAM network inhibition [7] 8.64%

CCN(CC)C(=O)CSc1ccccc1N
inactive: growth inhibition [1] -16.2% | growth inhibition [2] -9.23% | viability increase [3] -1.98% | viability [4] 89.5% | viability [5] 94.4% | inhibition [6] 0.885% | RAM network inhibition [7] 5.73%

CCOC(=O)c1ccc(NCn2c(=O)oc3ccccc32)cc1
inactive: growth inhibition [1] -8.51% | growth inhibition [2] -15.7% | viability increase [3] -4.09% | viability [4] 88.5% | viability [5] 87.6% | inhibition [6] -0.385% | RAM network inhibition [7] -0.1%

Cc1cccc(OCC(=O)Nc2ccc3c(c2)OCO3)c1C
inactive: growth inhibition [1] -5.98% | growth inhibition [2] -2.99% | viability increase [3] -0.26% | viability [4] 103% | viability [5] 103% | inhibition [6] 1.77% | RAM network inhibition [7] 7.79%

CC1CN(CCC(=O)Nc2ccc3c(c2)CCC3)CC(C)O1 (configuration not stated)
inactive: growth inhibition [1] -3.75% | growth inhibition [2] -3.82% | viability increase [3] -0.55% | viability [4] 97.5% | viability [5] 93% | inhibition [6] 0.995% | RAM network inhibition [7] 6.16%

CC(CCc1ccccc1)C(=O)NO (configuration not stated)
inactive: growth inhibition [1] -6.16% | growth inhibition [2] -10.5% | viability increase [3] -3.84% | viability [4] 95.6% | viability [5] 91.6% | inhibition [6] 0.87% | RAM network inhibition [7] 1.5%

COc1cc(NC(=O)C2CCCN2C(=O)C2CCC(C)CC2)cc(OC)c1OC (configuration not stated)
inactive: growth inhibition [1] -6.57% | growth inhibition [2] -3.52% | viability increase [3] -1.44% | viability [4] 96.3% | viability [5] 93.2% | inhibition [6] 2.65% | RAM network inhibition [7] 1.46%

O=C(NC1CCN(Cc2ccccc2)CC1)C1CCCN(c2nnc(-n3cccc3)s2)C1 (configuration not stated)
inactive: growth inhibition [1] -4.03% | growth inhibition [2] 11.1% | viability increase [3] -4.97% | viability [4] 93.1% | viability [5] 84.5% | inhibition [6] 0.085% | RAM network inhibition [7] 0.11%

COc1ccc(CCNC(=O)c2cc3ccccn3n2)c(OC)c1OC
inactive: growth inhibition [1] -3.78% | growth inhibition [2] 7.63% | viability increase [3] -0.02% | viability [4] 112% | viability [5] 106% | inhibition [6] 1.92% | RAM network inhibition [7] -0.2%

O=C1CC(c2ccco2)CC(O)=C1C=NCCO (configuration not stated)
inactive: growth inhibition [1] -12.7% | growth inhibition [2] -1.73% | viability increase [3] 0.27% | viability [4] 104% | viability [5] 105% | inhibition [6] 1.79% | RAM network inhibition [7] 3.26%

Cc1ccc(NC(=O)NCCN2C(=O)C3C4C=CC(C4)C3C2=O)cc1 (configuration not stated)
inactive: growth inhibition [1] -8.32% | growth inhibition [2] 10.9% | viability increase [3] -0.07% | viability [4] 98% | viability [5] 102% | inhibition [6] 0.865% | RAM network inhibition [7] 1.04%

Cc1oc(-c2ccc(Cl)cc2)nc1CN1CCCC(C(=O)NCCCN2CCCC2=O)C1 (configuration not stated)
inactive: growth inhibition [1] -14.7% | growth inhibition [2] -21.4% | viability increase [3] -0.61% | viability [4] 63.8% | viability [5] 78.7% | inhibition [6] 1.73% | RAM network inhibition [7] 0.96%

CCOC(=O)CSC1=C(C#N)C(c2ccc(C)s2)CC(=O)N1 (configuration not stated)
inactive: growth inhibition [1] -9.3% | growth inhibition [2] -13.3% | viability increase [3] -5.84% | inhibition [6] 1.54% | RAM network inhibition [7] 0.22%
active: viability [4] 15.9% | viability [5] 16%

COC(=O)c1cc(OC)c(OC)cc1NC(=O)C1CCCO1 (configuration not stated)
inactive: growth inhibition [1] -6.67% | growth inhibition [2] 1.77% | viability increase [3] -0.93% | viability [4] 105% | viability [5] 99.8% | inhibition [6] 0.545% | RAM network inhibition [7] 4.85%

COc1ccccc1NC(=O)CSc1nc2ncccc2[nH]1
inactive: growth inhibition [1] -4.5% | growth inhibition [2] 17.8% | viability increase [3] -1.01% | viability [4] 101% | viability [5] 98.2% | inhibition [6] 0.975% | RAM network inhibition [7] 3.83%

C=CCOc1cccc(C2c3c(oc4ccc(F)cc4c3=O)C(=O)N2CCCN2CCOCC2)c1 (configuration not stated)
inactive: growth inhibition [1] -4.2% | growth inhibition [2] 2.91% | viability increase [3] -5.54% | viability [4] 93% | viability [5] 93.5% | inhibition [6] -0.045% | RAM network inhibition [7] 1.42%

CCCC(=O)C1=C(O)C(C(=O)OC)C(C)(C)CC1=Nc1ccncc1 (configuration not stated)
inactive: growth inhibition [1] 0.755% | growth inhibition [2] 9.75% | viability increase [3] -2.84% | viability [4] 96.7% | viability [5] 94.6% | inhibition [6] 0.73% | RAM network inhibition [7] 0.11%

Cc1cnc(C(=O)OCC(=O)Nc2ccc(Cl)cc2)cn1
inactive: growth inhibition [1] -19% | growth inhibition [2] -21% | viability increase [3] -2.99% | viability [4] 101% | viability [5] 92.8% | inhibition [6] 3.85% | RAM network inhibition [7] 3.15%

CCCc1cc(C(=O)NCc2ccc(OC)cc2)no1
inactive: growth inhibition [1] -7.46% | growth inhibition [2] 18.4% | viability increase [3] -0.95% | viability [4] 107% | viability [5] 99.3% | inhibition [6] 1.78% | RAM network inhibition [7] -0.68%

O=C(Cn1ncc2ccccc21)N1CCc2ccccc21
inactive: growth inhibition [1] -9.24% | growth inhibition [2] -14.6% | viability increase [3] -3% | viability [4] 72.2% | viability [5] 84.2% | inhibition [6] 1.26% | RAM network inhibition [7] 3.51%

CC1(C)CC(n2c(NCCO)nc3c(c2=O)C2(CCCC2)Cc2ccccc2-3)CCO1 (configuration not stated)
inactive: growth inhibition [1] 11.7% | growth inhibition [2] 2.4% | viability increase [3] -6.73% | viability [4] 96.2% | viability [5] 93.4% | inhibition [6] 0.65% | RAM network inhibition [7] 7.43%

CCN(C(=O)c1sc(N)c(C#N)c1C)C1CCCCC1
inactive: growth inhibition [1] -1.28% | growth inhibition [2] -0.585% | viability increase [3] 0.43% | viability [4] 92.1% | viability [5] 91.6% | inhibition [6] 1.5% | RAM network inhibition [7] 0.01%

CCn1c(-c2ccc(N)cc2)nc2ccccc21
inactive: growth inhibition [1] -7.32% | growth inhibition [2] 7.48% | viability increase [3] -3.43% | viability [4] 103% | viability [5] 83.5% | inhibition [6] 1.18% | RAM network inhibition [7] 0.72%

COc1ccc(C(C#N)(CCC#N)CCC#N)cc1OC
inactive: growth inhibition [1] -14.5% | growth inhibition [2] -4.89% | viability increase [3] -1.32% | viability [4] 99.7% | viability [5] 105% | inhibition [6] 1.13% | RAM network inhibition [7] 3.89%

Cc1nc2ccccc2c2oc(C(=O)NCc3ccc4c(c3)OCO4)cc12
inactive: growth inhibition [1] -5.28% | growth inhibition [2] -8.97% | viability increase [3] -0.55% | viability [4] 70.8% | viability [5] 80.8% | inhibition [6] 1.01% | RAM network inhibition [7] 5.03%

From PubChem BioAssay
